Assay results reported in ChEMBL document CHEMBL1137383, “New efficient substrates for semicarbazide-sensitive amine oxidase/VAP-1 enzyme: analysis by SARs and computational docking” (J Med Chem, 2006).
Active and inactive are the calls of the source. The rule behind the calls is not given here.

Legend:
[1] = target: T1, Amine oxidase [copper-containing] 3 (Mus musculus) (UniProt O70423); experiment: Activity of mouse SSAO measured as hydrogen peroxide production at 100 uM relative to benzylamine oxidation; type: functional
T1 sequence (whole entry): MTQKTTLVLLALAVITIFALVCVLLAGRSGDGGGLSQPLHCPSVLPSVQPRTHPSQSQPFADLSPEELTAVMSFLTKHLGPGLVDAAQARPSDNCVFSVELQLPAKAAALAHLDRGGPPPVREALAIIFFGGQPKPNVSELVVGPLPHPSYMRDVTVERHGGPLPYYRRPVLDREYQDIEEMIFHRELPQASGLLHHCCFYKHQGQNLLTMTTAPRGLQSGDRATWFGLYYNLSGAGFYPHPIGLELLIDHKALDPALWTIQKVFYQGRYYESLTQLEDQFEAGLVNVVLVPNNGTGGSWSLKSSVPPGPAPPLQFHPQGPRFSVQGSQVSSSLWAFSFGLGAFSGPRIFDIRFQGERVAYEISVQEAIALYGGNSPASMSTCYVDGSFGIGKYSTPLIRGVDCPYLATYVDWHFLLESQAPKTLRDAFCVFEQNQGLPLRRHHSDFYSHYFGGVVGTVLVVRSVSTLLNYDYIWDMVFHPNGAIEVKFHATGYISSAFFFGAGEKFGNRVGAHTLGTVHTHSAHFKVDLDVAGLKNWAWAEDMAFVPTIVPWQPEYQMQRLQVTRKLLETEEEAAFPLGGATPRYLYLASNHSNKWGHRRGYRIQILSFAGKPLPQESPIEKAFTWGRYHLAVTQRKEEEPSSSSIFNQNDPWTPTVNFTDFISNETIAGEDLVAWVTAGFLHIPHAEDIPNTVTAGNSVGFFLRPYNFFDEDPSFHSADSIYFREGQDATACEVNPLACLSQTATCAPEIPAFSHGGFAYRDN
In short: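 Mouse adipose tissue membranes (Swiss mice, 1 µg protein/assay) in 0.2 mol/L phosphate buffer pH 7.4, 50 min at 37 °C; amine at 100 µM added with HRP/Amplex Red. H2O2 fluorescence (ex 545/em 590) vs H2O2 standard curve, minus 250 µM semicarbazide (20 min preincubation) background. Mean percentage relative to benzylamine-derived H2O2.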

[2] = target: T2, Amine oxidase [copper-containing] 3 (Homo sapiens) (UniProt Q16853); experiment: Activity of human SSAO measured as hydrogen peroxide production at 1 mM relative to benzylamine oxidation; type: functional
T2 sequence (whole entry): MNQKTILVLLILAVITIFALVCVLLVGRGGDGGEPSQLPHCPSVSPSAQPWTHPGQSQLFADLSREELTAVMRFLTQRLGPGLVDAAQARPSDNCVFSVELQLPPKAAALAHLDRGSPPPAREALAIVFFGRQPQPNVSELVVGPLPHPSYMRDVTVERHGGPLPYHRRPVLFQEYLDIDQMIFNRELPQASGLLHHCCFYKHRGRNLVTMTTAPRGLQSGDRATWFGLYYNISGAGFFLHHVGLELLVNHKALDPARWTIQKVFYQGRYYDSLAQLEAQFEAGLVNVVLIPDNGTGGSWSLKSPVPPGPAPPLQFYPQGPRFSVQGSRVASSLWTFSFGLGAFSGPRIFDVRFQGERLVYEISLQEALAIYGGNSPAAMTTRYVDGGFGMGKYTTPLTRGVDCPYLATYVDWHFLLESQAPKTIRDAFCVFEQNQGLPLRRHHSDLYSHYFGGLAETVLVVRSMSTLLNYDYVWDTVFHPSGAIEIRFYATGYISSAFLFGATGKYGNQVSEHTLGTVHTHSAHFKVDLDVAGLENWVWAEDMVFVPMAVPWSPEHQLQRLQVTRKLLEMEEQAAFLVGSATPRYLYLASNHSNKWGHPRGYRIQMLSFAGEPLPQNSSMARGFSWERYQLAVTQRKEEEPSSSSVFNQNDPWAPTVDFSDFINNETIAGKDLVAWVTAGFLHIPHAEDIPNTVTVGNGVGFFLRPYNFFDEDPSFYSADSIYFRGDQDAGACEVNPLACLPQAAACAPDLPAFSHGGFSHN
In short: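 Human recombinant VAP-1 (0.1 µg protein/assay) in 0.2 mol/L phosphate buffer pH 7.4, 50 min at 37 °C; amine at 1 mM added with HRP/Amplex Red mix. H2O2 fluorescence (ex 545/em 590) read every 5 min, quantified against H2O2 standard curve; semicarbazide-preincubated (250 µM, 20 min) background subtracted. Mean percentage relative to benzylamine-derived H2O2.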

Adipocyte [3] = experiment: Stimulation of glucose transport in mouse adipocytes at 0.1 mM in presence of sodium orthovanadate; type: functional, cell-based
In short: (§1)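 Adipocytes from internal fat pads of male Swiss mice (30-35 g), collagenase-isolated, incubated 45 min at 37 °C with amine ± 1 mM sodium orthovanadate (± 1 mM semicarbazide); then 2-deoxy-D-[3H]glucose (0.1 mM final) uptake over 10 min. Two experiments in triplicate, mean ± SEM.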

Adipocyte [4] = experiment: Stimulation of glucose transport in mouse adipocytes at 1 mM in presence of sodium orthovanadate; type: functional, cell-based; in short: as §1

| Compound | Activity [1] [%] | Activity [2] [%] | Activity (Adipocyte [3]) | Activity (Adipocyte [4]) |
| --- | --- | --- | --- | --- |
| CC(C)(C)c1ccc(CN)cc1 | 1 | 0 |  |  |
| NCc1ccccc1F | 44 | 1.3 |  |  |
| NCc1ccc(F)cc1 | 127 | 134 |  |  |
| NCc1cccc(CNC(=O)c2ccc(O)cc2)c1 | 26 | 5 |  |  |
| Cc1ccc(CN)cc1 | 0 | 0 |  |  |
| NCc1ccc(C(=O)NCc2cccc(CN)c2)cc1 | 12 | 17 |  |  |
| NCCc1ccc(F)cc1 | 18 | 35 |  |  |
| NCc1ccc(C(=O)O)cc1 | 4.06 | 0 |  |  |
| CCC(=O)NCc1cccc(CN)c1 | 27 | 4 |  |  |
| CCc1ccc(CN)cc1 | 26 | 14 |  |  |
| COc1cc(CN)cc(OC)c1 | 0.75 | 0 |  |  |
| CC(=O)N[C@H](C(=O)NCc1cccc(CN)c1)c1ccccc1 | 13 | 2 |  |  |
| NCCc1ccc(O)c(O)c1 | 0 | 0 |  |  |
| NCc1cccc(CN)c1 | 0 | 0 |  |  |
| NCc1ccc(OC(F)(F)F)cc1 | 66.2 | 0 |  |  |
| NCc1cccc([N+](=O)[O-])c1O | 5.47 | 0.11 |  |  |
| COc1cccc2[nH]cc(CCN)c12 | 5.54 | 0 |  |  |
| CC(N)c1cccc2ccccc12 (centres undefined) | 0 | 11 |  |  |
| NCc1cccc(CNC(=O)c2ccc(Br)cc2)c1 | 46 | 16 |  |  |
| NCc1cccc(CNC(=O)CI)c1 | 61 | 38 |  |  |
| NCc1cccc(CNC(=O)c2ccc(O)cc2O)c1 | 0 | 0 |  |  |
| COc1ccc(CCN)cc1OC | 3.8 | 0 |  |  |
| NCc1ccc(-c2ccccc2)cc1 | 3.77 | 0 |  |  |

| Compound | Activity [1] [%] | Activity [2] [%] | Activity (Adipocyte [3]) | Activity (Adipocyte [4]) |
| --- | --- | --- | --- | --- |
| NCc1c(O)ccc2ccccc12 | 0 | 0 |  |  |
| NCCCc1ccccc1 | 40 | 44 |  |  |
| COc1ccc(CN)c2ccccc12 | 0 | 0.7 |  |  |
| COc1ccc(CN)cc1 | 4.56 | 0 |  |  |
| COc1ccc(O)c(CN)c1 | 0 | 0 |  |  |
| NCc1ccc(O)c(Br)c1 | 0 | 0 |  |  |
| C=CCOC(=O)NCc1cccc(CN)c1 | 49 | 21 |  |  |
| NCc1ccc(C(F)(F)F)cc1 | 35 | 4 |  |  |
| NCc1ccc(CN)cc1 | 0 | 0 |  |  |
| NCc1ccc(OC(F)(F)F)cc1OC(F)(F)F | 0 | 0 |  |  |
| NCCc1ccccc1 | 19 | 21 |  |  |
| Cc1ccc(S(=O)(=O)NCc2cccc(CN)c2)cc1 | 14 | 12 |  |  |
| Cc1ccc(CN)cc1F | 133 | 88 |  |  |
| NCCCCc1ccccc1 | 71 | 166 | Active | Active |
| NCc1cccc(CNC(=O)c2ccccc2)c1 | 58 | 17 |  |  |
| COc1cc(F)cc(CN)c1 | 4.86 | 2.53 |  |  |
| NCCOc1ccccc1 | 14.6 | 17.9 |  |  |
| CCCCc1ccc(CN)cc1 | 24 | 5 |  |  |
| NCc1ccccc1 | 100 | 100 | Active | Active |
| CC(C)c1ccc(CN)cc1 | 0 | 0 |  |  |
| NCc1ccc(OCc2ccccc2)cc1 | 0 | 0 |  |  |
| CC(=O)NCc1cccc(CN)c1 | 16 | 3 |  |  |
